Where a name gives a salt, the structure may show the parent alone.
Assays:
HepG2 [1] = experiment: Cytotoxicity against human HepG2 cells assessed as inhibition rate at 2.5 uM incubated for 72 hrs by MTT assay relative to control; type: functional
Procedure, shortened: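 HepG2 exposed to each compound at 2.5 µM-range single concentration for 72 h at 37 °C after overnight attachment in DMEM + 10% FBS; 0.1% DMSO control. MTT 4 h, DMSO solubilisation, A570; inhibition rate = (Ac−As)/(Ac−Ab)×100.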

HepG2 [2] = experiment: Cytotoxicity against human HepG2 cells assessed as inhibition of proliferation incubated for 72 hrs by MTT assay; type: functional, cell-based; conditions: HepG2, 72 h
Procedure, shortened: (§1)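 Cells plated at 3×10³/well, grown overnight in DMEM + 10% FBS, then exposed to compounds (DMSO stocks; 0.1% DMSO negative control) for 72 h at 37 °C. MTT (5 mg/mL in PBS, added at 10%) for 4 h, formazan dissolved in DMSO, A570 read. Inhibition = (Ac−As)/(Ac−Ab)×100; IC50 by calculator; ≥3 independent repeats.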

Bel-7402 = experiment: Cytotoxicity against human Bel-7402 cells assessed as inhibition of proliferation incubated for 72 hrs by MTT assay; type: functional, cell-based; conditions: Bel-7402, 72 h; procedure, shortened: as §1
A549 = experiment: Cytotoxicity against human A549 cells assessed as inhibition of proliferation incubated for 72 hrs by MTT assay; type: functional, cell-based; conditions: A549, 72 h; procedure, shortened: as §1
U-251 = experiment: Cytotoxicity against human U251 cells assessed as inhibition of proliferation incubated for 72 hrs by MTT assay; type: functional, cell-based; conditions: U-251, 72 h; procedure, shortened: as §1

Compound	inhibition at 2.5 µM (HepG2 [1]) [%]	IC50 (HepG2 [2]) [µM]	IC50 (Bel-7402) [µM]	IC50 (A549) [µM]	IC50 (U-251) [µM]
COc1cc(C(=O)c2nc3c(Br)cccc3c(=O)[nH]2)cc(OC)c1OC	1.3	–	–	–	–
COc1ccc2nc(C(=O)c3cc(OC)c(OC)c(OC)c3)[nH]c(=O)c2c1	4.2	–	–	–	–
COc1cc(C(=O)c2nc3ccccc3c(=O)n2C)cc(OC)c1OC	17.4	8.19	6.34	20.3	> 100
COc1cc(C(=O)c2nc3ccc(F)cc3c(=O)[nH]2)cc(OC)c1OC	5.1	–	–	–	–
COc1cc(C(=O)c2nc3ccc(Cl)cc3c(=O)[nH]2)cc(OC)c1OC	3.4	–	–	–	–
COc1cc(C(=O)c2nc3c(Cl)cccc3c(=O)[nH]2)cc(OC)c1OC	9.2	–	–	–	–
COc1ccccc1C(=O)c1nc2ccccc2c(=O)[nH]1	–	> 50	–	–	–
COc1cc(C(=O)c2nc3cc(Br)ccc3c(=O)[nH]2)cc(OC)c1OC	17.6	7.45	4.91	7.27	> 100
COc1cc(C(=O)c2nc3cc(F)c(F)cc3c(=O)[nH]2)cc(OC)c1OC	1.2	–	–	–	–
COc1cc(C(=O)c2nc3cc(Cl)ccc3c(=O)[nH]2)cc(OC)c1OC	8.2	–	–	–	–
O=C(c1ccc(Cl)cc1)c1nc2ccccc2c(=O)[nH]1	–	> 50	–	–	–
COc1cc(C(=O)c2nc3ccccc3c(=O)n2Cc2nnc(-c3ccco3)o2)cc(OC)c1OC	34.4	7.51	8.15	4.62	15.9
COc1ccc(C(=O)c2nc3ccccc3c(=O)[nH]2)cc1	–	> 50	–	–	–
COc1cc(C(=O)c2nc3ccc([N+](=O)[O-])cc3c(=O)[nH]2)cc(OC)c1OC	8.8	–	–	–	–
O=C(c1ccc(C(F)(F)F)cc1)c1nc2ccccc2c(=O)[nH]1	–	> 50	–	–	–
COc1cc(C(=O)c2nc(OC(C)C)c3ccccc3n2)cc(OC)c1OC	10.8	7.45	4.91	7.27	> 100
COc1cc(C(=O)c2nc3ccccc3c(=O)n2Cc2nnc(-c3ccc(F)cc3)o2)cc(OC)c1OC	26.3	7.07	4.86	7.66	27.5
COc1cc(C(=O)c2nc(Cl)c3ccccc3n2)cc(OC)c1OC	18.4	10.9	6.88	7.09	> 100
O=C(c1nc2ccccc2c(=O)[nH]1)c1ccccc1C(F)(F)F	–	> 50	–	–	–
O=C(c1ccc(OC(F)(F)F)cc1)c1nc2ccccc2c(=O)[nH]1	–	> 50	–	–	–

Compound	inhibition at 2.5 µM (HepG2 [1]) [%]	IC50 (HepG2 [2]) [µM]	IC50 (Bel-7402) [µM]	IC50 (A549) [µM]	IC50 (U-251) [µM]
COc1cc(C(=O)c2nc3c(OC)cccc3c(=O)[nH]2)cc(OC)c1OC	8.1	–	–	–	–
COc1cc(C(=O)c2nc3cc(F)ccc3c(=O)[nH]2)cc(OC)c1OC	9.7	–	–	–	–
O=C(c1ccc(O)cc1)c1nc2ccccc2c(=O)[nH]1 [PENIPANOID C]	–	> 50	–	–	–
COc1cc(C(=O)c2nc3cccc(Cl)c3c(=O)[nH]2)cc(OC)c1OC	3.7	–	–	–	–
COc1ccc2c(=O)[nH]c(C(=O)c3cc(OC)c(OC)c(OC)c3)nc2c1	43.4	10.6	4.13	12.7	13.7
COc1cccc2c1C(=O)c1c(O)c3c(c(O)c1C2=O)C[C@@](O)(C(=O)CO)C[C@@H]3O[C@H]1C[C@H](N)[C@H](O)[C@H](C)O1 [DOXORUBICIN HYDROCHLORIDE]	–	2.21	1.28	–	0.157
COc1cc(C(=O)c2nc3cccc(Br)c3c(=O)[nH]2)cc(OC)c1OC	5.1	–	–	–	–
COc1cc(C(=O)c2nc3ccccc3c(=O)n2Cc2nnc(-c3ccc(Cl)cc3)o2)cc(OC)c1OC	2.3	–	–	–	–
COc1cc2nc(C(=O)c3cc(OC)c(OC)c(OC)c3)[nH]c(=O)c2cc1OC	5.1	–	–	–	–
COc1cc(C(=O)c2nc3ccc(Br)cc3c(=O)[nH]2)cc(OC)c1OC	3.4	–	–	–	–
COc1cc(C(=O)c2nc3cccc(F)c3c(=O)[nH]2)cc(OC)c1OC	9.4	–	–	–	–
COc1cc(C(=O)c2nc3cc([N+](=O)[O-])ccc3c(=O)[nH]2)cc(OC)c1OC	6.9	–	–	–	–
COc1cc(C(=O)c2nc3cccc(OC)c3c(=O)[nH]2)cc(OC)c1OC	10.2	9.15	7.1	15.4	19.2
C#CCn1c(C(=O)c2cc(OC)c(OC)c(OC)c2)nc2ccccc2c1=O	54.7	4.97	5.4	7.66	12.8
COc1cc(C(=O)c2nc3ccccc3c(=O)n2Cc2nnc(-c3ccc(C)cc3)o2)cc(OC)c1OC	12.6	10.5	8.88	47.1	27
CCOc1nc(C(=O)c2cc(OC)c(OC)c(OC)c2)nc2ccccc12	32	15.6	8.29	> 100	10.6
C=CCn1c(C(=O)c2cc(OC)c(OC)c(OC)c2)nc2ccccc2c1=O	21	14.1	10.7	10.5	13
COc1cc(C(=O)c2nc3c(F)cccc3c(=O)[nH]2)cc(OC)c1OC	6.8	–	–	–	–
O=C(c1ccc(F)cc1)c1nc2ccccc2c(=O)[nH]1	–	> 50	–	–	–
O=C(c1nc2ccccc2c(=O)[nH]1)c1ccccc1OC(F)(F)F	–	> 50	–	–	–

From ChEMBL document CHEMBL4842335, “Discovery of penipanoid C-inspired 2-(3,4,5-trimethoxybenzoyl)quinazolin-4(3H)-one derivatives as potential anticancer agents by inhibiting cell proliferation and inducing apoptosis in hepatocellular carcinoma cells” (Eur J Med Chem, 2021)
